Experimental data taken from ChEMBL document CHEMBL5131497, “Design, Synthesis, and Characterization of TNP-2198, a Dual-Targeted Rifamycin-Nitroimidazole Conjugate with Potent Activity against Microaerophilic and Anaerobic Bacterial Pathogens” (J Med Chem, 2022).
Converted amounts (≈) assume the structure as drawn.

Experiments:
Type in all cases: functional
Helicobacter pylori [1] = assay: Antibacterial activity against rifampicin-resistant Helicobacter pylori CB1614 harboring rpoBL525I/D530N at 1:1 compound to metronidazole molar ratio measured after 5 days in presence of metronidazole by agar dilution method; settings: CB1614, 120 h, time 5 day
Procedure, shortened: (§1)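 Agar dilution per CLSI. Wild-type ATCC 700392 (CB1531) and its derivatives carry defined resistance determinants. Drugs, alone or in 1:1 molar mixtures, were diluted 2-fold from 100× stocks into Mueller–Hinton agar with aged (≥2 weeks) sheep blood (5% v/v). MIC read after 5 days at 35 °C under microaerobic conditions from a campylobacter gas-generating system.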

Helicobacter pylori [2] = assay: Antibacterial activity against rifampicin-resistant Helicobacter pylori CB1902 harboring rpoBV149F mutant measured after 5 days by agar dilution method; settings: CB1902, 120 h, time 5 day; procedure, shortened: as §1
Helicobacter pylori [3] = assay: Antibacterial activity against rifampicin-resistant Helicobacter pylori CB1614 harboring rpoBL525I/D530N mutant measured after 5 days by agar dilution method; settings: CB1614, 120 h, time 5 day; procedure, shortened: as §1
Helicobacter pylori [4] = assay: Antibacterial activity against rifampicin-resistant Helicobacter pylori CB1903 harboring rpoBD530V mutant measured after 5 days by agar dilution method; settings: CB1903, 120 h, time 5 day; procedure, shortened: as §1
Helicobacter pylori [5] = assay: Antibacterial activity against metronidazole/rifampicin-resistant Helicobacter pylori CB1893 harboring rpoBL525I/D530N/rdxAR16S mutant measured after 5 days by agar dilution method; settings: CB1893, 120 h, time 5 day; procedure, shortened: as §1
Helicobacter pylori [6] = assay: Antibacterial activity against metronidazole/rifampicin-resistant Helicobacter pylori CB1771 harboring rpoBL525I/D530N/rdxAE75stop mutant measured after 5 days by agar dilution method; settings: CB1771, 120 h, time 5 day; procedure, shortened: as §1
Helicobacter pylori [7] = assay: Antibacterial activity against metronidazole/rifampicin-resistant Helicobacter pylori CB1771 harboring rpoBL525I/D530N/rdxAE75stop mutant at 1:1 compound to metronidazole molar ratio measured after 5 days in presence of metronidazole by agar dilution method; settings: CB1771, 120 h, time 5 day; procedure, shortened: as §1
Helicobacter pylori [8] = assay: Antibacterial activity against metronidazole/rifampicin-resistant Helicobacter pylori CB1893 harboring rpoBL525I/D530N/rdxAR16S mutant at 1:1 compound to metronidazole molar ratio measured after 5 days in presence of metronidazole by agar dilution method; settings: CB1893, 120 h, time 5 day; procedure, shortened: as §1
Helicobacter pylori [9] = assay: Antibacterial activity against Helicobacter pylori ATCC 700392
Procedure, shortened: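 Agar dilution per CLSI. Wild-type H. pylori ATCC 700392 (CB1531). Drugs prepared from 100× stocks as 2-fold dilutions in Mueller–Hinton agar with aged (≥2 weeks) sheep blood (5% v/v). Combinations were at 1:1 molar ratio. MIC read after 5 days at 35 °C under microaerobic atmosphere from a campylobacter gas-generating system.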

Staphylococcus aureus = assay: Antibacterial activity against Staphylococcus aureus ATCC 29213
Helicobacter pylori [10] = assay: Antibacterial activity against metronidazole-resistant Helicobacter pylori CB1573 harboring rdxAR16S mutant at 1:1 compound to metronidazole molar ratio measured after 5 days in presence of metronidazole by agar dilution method; settings: CB1573, 120 h, time 5 day; procedure, shortened: as §1
Helicobacter pylori [11] = assay: Antibacterial activity against rifampicin-resistant Helicobacter pylori CB1902 harboring rpoBV149F mutant at 1:1 compound to metronidazole molar ratio measured after 5 days in presence of metronidazole by agar dilution method; settings: CB1902, 120 h, time 5 day; procedure, shortened: as §1
Helicobacter pylori [12] = assay: Antibacterial activity against rifampicin-resistant Helicobacter pylori CB1903 harboring rpoBD530V mutant at 1:1 compound to metronidazole molar ratio measured after 5 days in presence of metronidazole by agar dilution method; settings: CB1903, 120 h, time 5 day; procedure, shortened: as §1
Clostridioides difficile [13] = assay: Antibacterial activity against Clostridioides difficile ATCC 9689
[14] = tested on: Bacteroides thetaiotaomicron; assay: Antibacterial activity against metronidazole-resistant Bacteroides thetaiotaomicron MMX 3409
Bacteroides uniformis = assay: Antibacterial activity against Bacteroides uniformis MMX 1277
Peptostreptococcus sp. = assay: Antibacterial activity against Peptostreptococcus magnus ATCC 14956
Phocaeicola vulgatus = assay: Antibacterial activity against Bacteroides vulgatus MMX 8348
Clostridioides difficile [15] = assay: Antibacterial activity against rifampicin-resistant Clostridium difficile MMX 3587
Campylobacter gracilis = assay: Antibacterial activity against Bacteroides gracilis ATCC 33236 MMX 1270
Prevotella disiens [16] = assay: Antibacterial activity against Prevotella disiens MMX 3457
Bacteroides fragilis = assay: Antibacterial activity against metronidazole-resistant Bacteroides fragilis MMX 3387
Helicobacter pylori [17] = assay: Antibacterial activity against Helicobacter pylori infected in C57/BL6 mouse assessed as bacterial load in stomach at 10 mg/kg administered twice daily via oral gavage starting from 7 days post inoculation and administered for 7 days (reference value: 5.25 log10CFU); settings: time 7 day
Clostridioides difficile [18] = assay: Antibacterial activity against rifampicin/fluoroquinolone-resistant Clostridioides difficile CB1940 harboring rpoBQ489K/gyrAA118S mutant at 1:1 compound to metronidazole molar ratio measured after 3 days in presence of metronidazole; settings: CB1940, 72 h, time 3 day
Clostridioides difficile [19] = assay: Antibacterial activity against fluoroquinolone-resistant Clostridioides difficile CB1939 at 1:1 compound to metronidazole molar ratio measured after 3 days in presence of metronidazole; settings: CB1939, 72 h, time 3 day
Clostridioides difficile [20] = assay: Antibacterial activity against Clostridioides difficile clinical isolate China
Clostridioides difficile [21] = assay: Antibacterial activity against rifampicin-resistant Clostridioides difficile CB1934 harboring rpoBQ489K mutant at 1:1 compound to metronidazole molar ratio measured after 3 days in presence of metronidazole; settings: CB1934, 72 h, time 3 day
Actinomyces naeslundii = assay: Antibacterial activity against Actinomyces naeslundii ATCC 1210
Helicobacter pylori [22] = assay: Antibacterial activity against metronidazole-resistant Helicobacter pylori CB1573 harboring rdxAR16S mutant measured after 5 days by agar dilution method; settings: CB1573, 120 h, time 5 day; procedure, shortened: as §1
Fusobacterium nucleatum = assay: Antibacterial activity against Fusobacterium nucleatum ATCC 25586
Prevotella bivia = assay: Antibacterial activity against Prevotella bivia ATCC 29303/MMX 5718
Clostridioides difficile [23] = assay: Antibacterial activity against rifampicin-resistant Clostridioides difficile CB1934 harboring rpoBQ489K mutant measured after 3 days; settings: CB1934, 72 h, time 3 day
Prevotella disiens [24] = assay: Antibacterial activity against Prevotella disiens MMX 3446
Veillonella parvula = assay: Antibacterial activity against Veillonella parvula ATCC 17745 MMX 1272
Prevotella intermedia = assay: Antibacterial activity against Prevotella intermedia ATCC 25611 MMX 3002
Clostridioides difficile [25] = assay: Antibacterial activity against rifampicin-resistant Clostridioides difficile harboring rpoBQ489K mutant
Clostridioides difficile [26] = assay: Antibacterial activity against rifampicin/fluoroquinolone-resistant Clostridioides difficile CB1942 harboring rpoBQ489K/gyrAD71Y/T82A mutant measured after 3 days; settings: CB1942, 72 h, time 3 day
Clostridioides difficile [27] = assay: Antibacterial activity against fluoroquinolone-resistant Clostridioides difficile CB1941 harboring gyrAD71Y/T82A mutant at 1:1 compound to metronidazole molar ratio measured after 3 days in presence of metronidazole; settings: CB1941, 72 h, time 3 day
[28] = tested on: Porphyromonas asaccharolytica; assay: Antibacterial activity against metronidazole-resistant Prevotella asaccharolytica MMX 3552
Clostridioides difficile [29] = assay: Antibacterial activity against rifampicin/fluoroquinolone-resistant Clostridioides difficile CB1940 harboring rpoBQ489K/gyrAA118S mutant measured after 3 days; settings: CB1940, 72 h, time 3 day
Clostridioides difficile [30] = assay: Antibacterial activity against Clostridioides difficile BAA 1382
Clostridioides difficile [31] = assay: Antibacterial activity against rifampicin/fluoroquinolone-resistant Clostridioides difficile CB1942 harboring rpoBQ489K/gyrAD71Y/T82A mutant at 1:1 compound to metronidazole molar ratio measured after 3 days in presence of metronidazole; settings: CB1942, 72 h, time 3 day
Bifidobacterium longum = assay: Antibacterial activity against Bifidobacterium longum ATCC 15707
Helicobacter pylori [32] = assay: Antibacterial activity against Helicobacter pylori ATCC 700392 at 1:1 compound to metronidazole molar ratio measured after 5 days in presence of metronidazole by agar dilution method; settings: ATCC 700392, 120 h, time 5 day; procedure, shortened: as §1
Gardnerella vaginalis [33] = assay: Antibacterial activity against Gardnerella vaginalis ATCC 49145
Helicobacter pylori [34] = assay: Antibacterial activity against Helicobacter pylori clinical isolate China
Gardnerella vaginalis [35] = assay: Antibacterial activity against Gardnerella vaginalis ATCC 14018
Helicobacter pylori [36] = assay: Antibacterial activity against Helicobacter pylori clinical isolate USA
Clostridioides difficile [37] = assay: Antibacterial activity against fluoroquinolone-resistant Clostridioides difficile CB1941 harboring gyrAD71Y/T82A mutant measured after 3 days; settings: CB1941, 72 h, time 3 day

Structure (SMILES): CO[C@H]1/C=C/O[C@@]2(C)Oc3c(C)c(O)c4c(c3C2=O)C2=NC3(CCN(CC(C)C)CC3)NC2=C(NC(=O)/C(C)=C\C=C\[C@H](C)[C@H](O)[C@@H](C)[C@@H](O)[C@@H](C)[C@H](OC(C)=O)[C@@H]1C)C4=O [RIFABUTIN]
- MIC (Helicobacter pylori [1]): 2 µg/mL
- MIC (Helicobacter pylori [2]): 16 µg/mL (≈ 18.9 µM)
- MIC (Helicobacter pylori [3]): 16 µg/mL (≈ 18.9 µM)
- MIC (Helicobacter pylori [4]): 16 µg/mL (≈ 18.9 µM)
- MIC (Helicobacter pylori [5]): 16 µg/mL (≈ 18.9 µM)
- MIC (Helicobacter pylori [6]): 16 µg/mL (≈ 18.9 µM)
- MIC (Helicobacter pylori [7]): 16 µg/mL
- MIC (Helicobacter pylori [8]): 16 µg/mL
- MIC (Helicobacter pylori [9]): 0.001 µg/mL (≈ 0.00118 µM)
- MIC (Staphylococcus aureus): 0.03 µg/mL (≈ 0.0354 µM)
- MIC (Helicobacter pylori [10]): ≤ 0.002 µg/mL
- MIC (Helicobacter pylori [11]): 2 µg/mL
- MIC (Helicobacter pylori [12]): 1 µg/mL
- MIC (Clostridioides difficile [13]): 0.0001 µg/mL (≈ 0.000118 µM)

Structure (SMILES): CCC[C@@H]1C[C@@H](C(=O)N[C@@H]([C@H]2O[C@H](SC)[C@H](O)[C@@H](O)[C@H]2O)[C@H](C)Cl)N(C)C1 [CLINDAMYCIN]
- MIC [14]: > 64 µg/mL
- MIC (Bacteroides uniformis): 0.25 µg/mL (≈ 0.588 µM)
- MIC (Peptostreptococcus sp.): 1 µg/mL (≈ 2.35 µM)
- MIC (Phocaeicola vulgatus): 0.25 µg/mL (≈ 0.588 µM)
- MIC (Clostridioides difficile [15]): 8 µg/mL (≈ 18.8 µM)
- MIC (Campylobacter gracilis): 0.06 µg/mL (≈ 0.141 µM)
- MIC (Prevotella disiens [16]): 0.25 µg/mL (≈ 0.588 µM)
- MIC (Bacteroides fragilis): 2 µg/mL (≈ 4.71 µM)

Structure (SMILES): CC[C@H]1OC(=O)[C@H](C)[C@@H](O[C@H]2C[C@@](C)(OC)[C@@H](O)[C@H](C)O2)[C@H](C)[C@@H](O[C@@H]2O[C@H](C)C[C@H](N(C)C)[C@H]2O)[C@](C)(OC)C[C@@H](C)C(=O)[C@H](C)[C@@H](O)[C@]1(C)O [CLARITHROMYCIN]
- Activity (Helicobacter pylori [17]): 2.85 log10CFU

Structure (SMILES): CO[C@H]1/C=C/O[C@@]2(C)Oc3c(C)c(O)c4c(O)c(c(/C=N/N5CCN(C)CC5)c(O)c4c3C2=O)NC(=O)/C(C)=C\C=C\[C@H](C)[C@H](O)[C@@H](C)[C@@H](O)[C@@H](C)[C@H](OC(C)=O)[C@@H]1C [RIFAMPIN]
- MIC (Clostridioides difficile [18]): 2 µg/mL
- MIC (Clostridioides difficile [19]): ≤ 0.03 µg/mL
- MIC (Clostridioides difficile [20]): 0.06 µg/mL (≈ 0.0729 µM)
- MIC90 (Clostridioides difficile [20]): ≥ 128 µg/mL
- MIC (Clostridioides difficile [21]): 2 µg/mL
- MIC (Helicobacter pylori [1]): 8 µg/mL
- MIC [14]: 0.5 µg/mL (≈ 0.608 µM)
- MIC (Actinomyces naeslundii): 0.03 µg/mL (≈ 0.0365 µM)
- MIC (Helicobacter pylori [22]): 0.5 µg/mL (≈ 0.608 µM)
- MIC (Fusobacterium nucleatum): 0.5 µg/mL (≈ 0.608 µM)
- MIC (Prevotella bivia): 0.5 µg/mL (≈ 0.608 µM)
- MIC (Clostridioides difficile [23]): > 32 µg/mL
- MIC (Helicobacter pylori [4]): > 32 µg/mL
- MIC (Prevotella disiens [24]): 0.12 µg/mL (≈ 0.146 µM)
- MIC (Veillonella parvula): 4 µg/mL (≈ 4.86 µM)
- MIC (Prevotella intermedia): 0.12 µg/mL (≈ 0.146 µM)
- MIC (Clostridioides difficile [25]): 0.25 µg/mL (≈ 0.304 µM)
- MIC (Bacteroides uniformis): 0.5 µg/mL (≈ 0.608 µM)
- MIC (Clostridioides difficile [26]): > 32 µg/mL
- MIC (Clostridioides difficile [27]): ≤ 0.03 µg/mL
- MIC (Peptostreptococcus sp.): 1 µg/mL (≈ 1.22 µM)
- MIC [28]: 0.004 µg/mL (≈ 0.00486 µM)
- MIC (Clostridioides difficile [29]): > 32 µg/mL
- MIC (Clostridioides difficile [30]): 0.001 µg/mL (≈ 0.00122 µM)
- MIC (Clostridioides difficile [31]): 2 µg/mL
- MIC (Bifidobacterium longum): 0.5 µg/mL (≈ 0.608 µM)
- MIC (Staphylococcus aureus): 0.008 µg/mL (≈ 0.00972 µM)
- MIC (Helicobacter pylori [10]): 0.25 µg/mL
- MIC (Helicobacter pylori [11]): 8 µg/mL
- MIC (Prevotella disiens [16]): 0.5 µg/mL (≈ 0.608 µM)
- MIC (Helicobacter pylori [32]): 0.5 µg/mL
- MIC (Gardnerella vaginalis [33]): 0.5 µg/mL (≈ 0.608 µM)
- MIC (Helicobacter pylori [12]): 16 µg/mL
- MIC (Helicobacter pylori [34]): ≤ 0.06 µg/mL
- MIC90 (Helicobacter pylori [34]): 0.5 µg/mL (≈ 0.608 µM)
- MIC (Gardnerella vaginalis [35]): 0.5 µg/mL (≈ 0.608 µM)
- MIC (Clostridioides difficile [13]): 0.001 µg/mL (≈ 0.00122 µM)
- MIC (Helicobacter pylori [36]): ≥ 0.007 µg/mL
- MIC (Clostridioides difficile [37]): ≤ 0.03 µg/mL
